Data taken from PubChem BioAssay.
The source made the active and inactive calls.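 The calls were made as follows, unless noted: active = inhibition above 20% together with a positive visual image hit; inconclusive = visual image hit but inhibition not above 20%; inactive = no visual image hit.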

Columns and labels:
[1] = inhibitors of TNFa-induced NFkB p65 translocation, primary screen, imaging, HUVEC, MLSMR starter and 10KST1 sets (AID 438); settings: HUVEC TNFa-induced p65 nuclear translocation; cell count: measured here: nuclei count (cytotoxicity indicator), at 2.08 µM; inhibition: at 2 µM, stronger effect = higher value, 0% TNFa-plus-vehicle, 100% no-TNFa wells;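 also: compound added about 3h40 before a 20 min TNFalpha stimulation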;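 as to inhibition: signal is the nuclear over cytoplasmic p65 intensity ratio per well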
[2] = inhibitors of mutant huntingtin aggregation, primary screen, imaging, exon1htt(103Q)mCFP cells, high-content imaging (AID 483;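 active = visual image review flags a hit and inhibition of aggregation exceeds 20%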;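 also: compound exposure lasted 3 days before fixation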;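 as to nuclei count: percent of the per-plate median nuclei count of sample wells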); settings: exon1htt(103Q)mCFP cell line, aggregate imaging, at 2 µM; inhibition of aggregation: stronger effect = higher value; nuclei count: measured here: cell count, toxicity
[3] = inhibitors of E-selectin induction by TNFa, primary screen, imaging, HUVEC, immunofluorescence, MLSMR starter and 10KST1 sets (AID 487;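 active = visually confirmed hit in the image check and inhibition above 20%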;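 as to inhibition: signal is fraction of cell area covered by stained E-selectin grains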;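 as to nuclei count: 100% = median nuclei count of all wells on the same plate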); settings: HUVEC TNFalpha-induced E-selectin immunofluorescence imaging, at 2 µM; inhibition: stronger effect = higher value; nuclei count: measured here: cell number, toxicity
[4] = target: Voltage-gated potassium channel subunit beta-2 (Rattus norvegicus) (UniProt P62483); test: KvBeta enzyme negative modulators, primary screen, biochemical, NADPH fluorescence (AID 622;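 active = fluorescence slope higher than the sample average by over 3 SD, cut at about -0.22 in these data, passing the limit was not always enough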;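 also: slope of raw intensity against log time taken from 70 to 1610 s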); settings: recombinant KvBeta, 4-cyanobenzaldehyde reduction, at 10 µM, stronger effect = higher value
[5] = target: Voltage-gated potassium channel subunit beta-2 (Rattus norvegicus) (UniProt P62483); test: KvBeta positive modulators, primary screen, biochemical, NADPH fluorescence (AID 623;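 active = NADPH fluorescence slope more negative than the mean of all samples by about 3 SD, 99.7% confidence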;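 also: fluorescence intensity change per second fitted from 20 to 320 s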); settings: Recombinant KvBeta, NADPH fluorescence decrease slope, 10 min; at 10 µM; stronger effect = lower value
[6] = target: Muscarinic acetylcholine receptor M4 (Homo sapiens) (UniProt P08173); test: compounds altering M4/GIRK thallium flux, either direction, primary screen, M4 allosteric agonist project, cell-based, HEK293 M4/GIRK, BTC-AM (AID 625;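 active = fluorescence slope after compound addition differing from the mean of all tested samples at 99.7% confidence, mostly higher but some lower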;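 also: thallium influx through GIRK channels coupled to M4 in HEK293 cells with BTC-AM dye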); settings: at 10 µM, actives lie on both sides
In short: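 Assay system: HEK293 cells with M4 receptor and GIRK channels / Controls: carbachol and DMSO controls / Schedule: 1 h dye loading, 2 min kinetic read / Technique: kinetic fluorescence with BTC-AM dye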

[7] = inhibitors of Sendai virus-induced IRF3 signaling, primary screen, TLR/RLR signaling modifier project, cell-based, Sendai virus stimulus, luciferase, 10K MLSCN set (AID 602276;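 active = inhibition at or above 50% at 10 µM; inactive = inhibition below 50%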;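 also: firefly luciferase from ISG56 promoter only with Renilla not read in this screen; 0% = Sendai virus plus DMSO and 100% = medium plus DMSO without virus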); settings: HEK293 RL24 IRF3 luciferase reporter, at 10 µM, stronger effect = higher value
[8] = inhibitors of poly I:C-induced TLR3 signaling, primary screen, cell-based, poly I:C stimulus, luciferase, 10K MLSCN set (AID 602277;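 active = inhibition of the reporter signal at or above 50%; inactive = inhibition below 50%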); settings: HEK293-TLR3 RL24 IRF3 luciferase reporter, at 10 µM, stronger effect = higher value

Chain of Muscarinic acetylcholine receptor M4 (Homo sapiens) (P08173 whole entry, looked up): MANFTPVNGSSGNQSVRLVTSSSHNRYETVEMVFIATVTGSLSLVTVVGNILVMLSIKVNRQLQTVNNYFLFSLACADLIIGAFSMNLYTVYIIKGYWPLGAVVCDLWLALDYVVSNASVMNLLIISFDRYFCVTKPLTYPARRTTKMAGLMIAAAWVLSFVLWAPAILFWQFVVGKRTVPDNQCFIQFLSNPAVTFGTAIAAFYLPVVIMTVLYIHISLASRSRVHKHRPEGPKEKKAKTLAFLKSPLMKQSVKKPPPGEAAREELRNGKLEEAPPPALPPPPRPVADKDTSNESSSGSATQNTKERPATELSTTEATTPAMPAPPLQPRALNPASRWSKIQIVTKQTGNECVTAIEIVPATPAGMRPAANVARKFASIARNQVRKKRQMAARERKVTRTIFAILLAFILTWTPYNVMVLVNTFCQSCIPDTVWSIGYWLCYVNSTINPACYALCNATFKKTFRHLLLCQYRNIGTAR
Chain of Voltage-gated potassium channel subunit beta-2 (Rattus norvegicus) (P62483 whole entry, looked up): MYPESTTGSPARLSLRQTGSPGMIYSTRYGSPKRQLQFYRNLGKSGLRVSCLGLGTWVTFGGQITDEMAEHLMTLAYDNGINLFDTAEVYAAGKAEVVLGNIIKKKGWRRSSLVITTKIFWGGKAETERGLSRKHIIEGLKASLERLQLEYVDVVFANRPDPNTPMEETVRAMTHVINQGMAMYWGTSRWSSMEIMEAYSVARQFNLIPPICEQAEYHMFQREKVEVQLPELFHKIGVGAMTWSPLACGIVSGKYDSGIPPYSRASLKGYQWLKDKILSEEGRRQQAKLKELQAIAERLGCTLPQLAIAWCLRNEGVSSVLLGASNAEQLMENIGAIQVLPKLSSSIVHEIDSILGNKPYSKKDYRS

Row | SMILES | cell count [1] | inhibition [1] | inhibition of aggregation [2] | nuclei count [2] | inhibition [3] | nuclei count [3] | fluorescence slope [4] | NADPH fluorescence slope [5] | fluorescence slope [6] | inhibition [7] | inhibition [8]
1 | Cc1cc(NC(=O)C2CCCC2)nc2c1c(=O)oc1ccccc12 | 601 | -3.4% (inactive) | 12.4% (inactive) | 98.2% | -16.3% (inactive) | 106% | -0.578 (inactive) | -4.4e-05 (inactive) | 0.00687 (inactive) | 7.38% (inactive) | 9.88% (inactive)
2 | COC(=O)C(C)Sc1nc2c(c(=O)n(C)c(=O)n2C)n1Cc1cccc(C)c1 (stereo not drawn) | 474 | 3.8% (inactive) | -2.4% (inactive) | 99.3% | -27.3% (inactive) | 117% | -0.553 (inactive) | -3.9e-05 (inactive) | 0.00598 (inactive) | 18.9% (inactive) | 26.2% (inactive)
3 | CN(C)/C=C(\C#N)c1nc2ccccc2[nH]1 | 468 | 11.9% (inactive) | -17.2% (inactive) | 67.1% | -7.3% (inactive) | 112% | -0.532 (inactive) | -3.9e-05 (inactive) | 0.00457 (inactive) | -21.4% (inactive) | -44.6% (inactive)
4 | COC(=O)c1ccccc1NC(=O)c1noc2c1CCC2 | 251 | 0.3% (inactive) | 6.7% (inactive) | 100% | -15.1% (inactive) | 120% | -0.597 (inactive) | -2.5e-05 (inactive) | 0.0051 (inactive) | 13.1% (inactive) | 22.8% (inactive)
5 | Cc1nc(NC(=O)C2CC3CCCC(C2)C3=O)sc1C (stereo not drawn) | 411 | 4.4% (inactive) | -32.5% (inactive) | 110% | -36.5% (inactive) | 106% | -0.581 (inactive) | -4.4e-05 (inactive) | 0.00306 (inactive) | -54.4% (inactive) | -87.2% (inactive)
6 | c1ccc(-c2noc(C34CC5CC(CC(C5)C3)C4)n2)nc1 | 362 | 10.2% (inactive) | 17.1% (inactive) | 98.3% | -53.7% (inactive) | 102% | -0.554 (inactive) | -0.00016 (inactive) | 0.00439 (inactive) | -32.9% (inactive) | -64.6% (inactive)
7 | Cc1cccn2c(=O)c3cc(C#N)c(=NC(=O)c4ccncc4)n(Cc4ccco4)c3nc12 | 386 | -1% (inactive) | 5% (inactive) | 99.9% | -36.9% (inactive) | 114% | -0.535 (inactive) | -1.2e-05 (inactive) | 0.00818 (inactive) | 10.3% (inactive) | 19.4% (inactive)
8 | CCSC1=NCN(CCCC(=O)O)CN1 | 645 | 10.1% (inactive) | 5.8% (inactive) | 106% | -81.7% (inactive) | 125% | -0.558 (inactive) | -4e-05 (inactive) | 0.00489 (inactive) | 12.3% (inactive) | 10.3% (inactive)
9 | Cc1cc(=O)oc2cc(OCC(=O)OCc3nnc(-c4ccccc4)o3)ccc12 | 527 | -7.7% (inactive) | 5.8% (inactive) | 123% | -10.9% (inactive) | 121% | -0.399 (inactive) | 2.8e-05 (inactive) | 0.00584 (inactive) | 6.17% (inactive) | 7.89% (inactive)
10 | O=C(CSc1ncccn1)c1ccccc1Br | 483 | 2.9% (inactive) | 0.9% (inactive) | 114% | 1.5% (inactive) | 103% | -0.582 (inactive) | -0.000119 (inactive) | 0.00475 (inactive) | -24.3% (inactive) | -65.9% (inactive)
11 | CCOc1ccc2nc(SCC#N)c(C#N)cc2c1 | 430 | 3.1% (inactive) | -3.9% (inactive) | 14.5% | 9.9% (inactive) | 114% | -0.561 (inactive) | -1.4e-05 (inactive) | 0.00501 (inactive) | -56.3% (inactive) | -93.9% (inactive)
12 | COc1ccc(OC)c(Nc2cc(-c3ccccc3)nc(N)n2)c1 | 423 | 9.2% (inactive) | -34.6% (inactive) | 0.5% | -25.1% (inactive) | 115% | -0.548 (inactive) | 4.9e-06 (inactive) | 0.00508 (inactive) | 46.6% (inactive) | 86.6% (active)
13 | Nc1ccc(Sc2nnnn2-c2ccccc2)c(Cl)c1 | 312 | -5.1% (inactive) | 8% (inactive) | 108% | -4% (inactive) | 78.5% | -0.468 (inactive) | -3.4e-05 (inactive) | 0.00613 (inactive) | 8.66% (inactive) | 13% (inactive)
14 | CSc1cccc(NC(=O)C2CCCN2S(=O)(=O)c2ccc3c(c2)CCC(=O)N3)c1 (stereo not drawn) | 571 | -6.9% (inactive) | -43.4% (inactive) | 99.9% | -72.3% (inactive) | 108% | -0.456 (inactive) | 4.1e-06 (inactive) | 0.00486 (inactive) | 4.83% (inactive) | 8.19% (inactive)
15 | Nc1nc(N)nc(-c2ccccc2)n1 | 402 | 6% (inactive) | 12% (inactive) | 91.3% | 22.3% (inactive) | 102% | -0.599 (inactive) | -3.3e-05 (inactive) | 0.00335 (inactive) | 13.8% (inactive) | 13.5% (inactive)
16 | O=S(=O)(NCC1CCCO1)c1cccc(C(F)(F)F)c1 (stereo not drawn) | 611 | -4.8% (inactive) | -6.4% (inactive) | 100% | -51.8% (inactive) | 159% | -0.568 (inactive) | 4.6e-05 (inactive) | 0.00471 (inactive) | 1.55% (inactive) | 12.2% (inactive)
17 | O=C(O)C1CC(=O)N(c2ccc(OCc3ccccc3Cl)cc2)C1 (stereo not drawn) | 339 | -2.2% (inactive) | 12.7% (inactive) | 97.1% | -95.2% (inactive) | 94.8% | -0.644 (inactive) | 4e-05 (inactive) | 0.0043 (inactive) | 18.4% (inactive) | 23.2% (inactive)
18 | CCCCN(c1ccccc1)S(=O)(=O)c1ccc2c(c1)CCN2C(=O)CCC(=O)O | 648 | 1.3% (inactive) | 7.8% (inactive) | 112% | -65.5% (inactive) | 117% | -0.526 (inactive) | 5.3e-05 (inactive) | 0.00543 (inactive) | 22.6% (inactive) | 99.4% (active)
19 | O=C(c1cc(-c2cccs2)on1)N1CCc2ccccc2C1 | 490 | -4.5% (inactive) | -23.8% (inactive) | 106% | -28.9% (inactive) | 96.8% | -0.441 (inactive) | -4.4e-06 (inactive) | 0.00464 (inactive) | 4.86% (inactive) | -18.5% (inactive)
20 | CCOC(=O)c1c(NC(=O)CSc2nc3c(c(=O)n(C)c(=O)n3C)n2C(C)C)sc(C)c1C | 547 | 1.2% (inactive) | 17.1% (inactive) | 110% | 26.4% (inactive) | 82.3% | -0.564 (inactive) | -2.9e-05 (inactive) | 0.00617 (inactive) | 18% (inactive) | 20.6% (inactive)
21 | CC1CN(c2c3c(nc4ncnn24)CCCC3)CC(C)O1 (stereo not drawn) | 752 | 0% (inactive) | -14.4% (inactive) | 99.9% | -31.5% (inactive) | 106% | -0.481 (inactive) | 3.1e-05 (inactive) | 0.00504 (inactive) | 14.7% (inactive) | 21.5% (inactive)
22 | O=C(Nc1nc(-c2ccc(S(=O)(=O)N3CCCCCC3)cc2)cs1)c1cccs1 | 368 | 15% (inactive) | -6.4% (inactive) | 115% | -30.6% (inactive) | 122% | -0.53 (inactive) | -2.4e-05 (inactive) | 0.0134 (active) | 10.4% (inactive) | 3.6% (inactive)
23 | CCC1(C)Cc2c(C#N)c(N)n(-c3ccccc3)c(=O)c2CO1 (stereo not drawn) | 531 | -8.6% (inactive) | 13.9% (inactive) | 100% | -59.9% (inactive) | 93.4% | -0.622 (inactive) | 6.4e-05 (inactive) | 0.00509 (inactive) | -3.47% (inactive) | 5.33% (inactive)
24 | CCC1Cc2c(nc3c4c(nc(N5CCOCC5)c(C#N)c24)NC(C)=N3)O1 (stereo not drawn) | 657 | 0.8% (inactive) | 7.2% (inactive) | 92.3% | 43.9% (inactive) | 97.4% | -0.35 (inactive) | -1.8e-05 (inactive) | 0.00571 (inactive) | 14.3% (inactive) | 1.06% (inactive)
25 | COc1ccc(C(=O)OC(COc2ccccc2)Cn2ccnc2)cc1 (stereo not drawn) | 348 | -7.4% (inactive) | -15.3% (inactive) | 98% | 13.4% (inactive) | 118% | -0.291 (inactive) | 6.7e-06 (inactive) | 0.00691 (inactive) | -15.3% (inactive) | -24.8% (inactive)
26 | COc1ccc(C(=O)CSc2nnc(CNc3ccc(C)cc3C)o2)cc1 | 606 | -4.1% (inactive) | 3% (inactive) | 101% | -136% (inactive) | 199% | -0.469 (inactive) | -8.4e-05 (inactive) | 0.00401 (inactive) | 14.6% (inactive) | 11.8% (inactive)
27 | COc1ccccc1NC(=O)N(Cc1ccccc1)c1ccccn1 | 756 | 3.2% (inactive) | -5.9% (inactive) | 93.7% | 19.9% (inactive) | 114% | -0.581 (inactive) | -7e-05 (inactive) | 0.00744 (inactive) | -7.55% (inactive) | -38.8% (inactive)
28 | O=C(Nc1ccccc1)c1cccnc1N1CCOCC1 | 590 | -11.1% (inactive) | -5.4% (inactive) | 110% | -36.4% (inactive) | 84.1% | -0.449 (inactive) | -0.000339 (inactive) | 0.00425 (inactive) | 4.9% (inactive) | 19.1% (inactive)
